Values after ≈ are worked out from the molar mass of the structure shown.

The nature of data set [1]: Tested for cytotoxicity by using brine shrimp lethality test. As to conditions: artemia, in vivo. Format: organism-based.
The next data set deals with MCF7. The data set is described as follows: Tested in vitro for cytotoxicity against MCF-7 breast cancer cells. Conditions: Homo sapiens, read-out: ED50 (the source's name). Format: functional. A digest of the protocol:
(§1)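 Seven-day in vitro cytotoxicity assay in human tumour cell lines (A-549 lung carcinoma, MCF-7 breast carcinoma, HT-29 colon carcinoma), run by standard protocols; adriamycin tested alongside.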

In the next data set the test system is A549. The data set can be described thus: Tested in vitro for cytotoxicity against A-549 lung cancer cells. Format: functional. As to conditions: Homo sapiens, read-out: ED50 (the source's name). A digest of the protocol: as §1
In the next data set the test system is HT-29. The data set is described as follows: Tested in vitro for cytotoxicity against H-29 colon cancer cells. Conditions: Homo sapiens, read-out: ED50 (the source's name). Format: functional. A digest of the protocol:
as §1

`CCCCCC[C@H](O)CCC[C@@H](O)[C@H]1CC[C@H]([C@H]2CC[C@H]([C@H](O)CCCCCCCCC[C@@H](C)CCC3=C[C@H](C)OC3=O)O2)O1`: the LC50 (in general, the concentration that kills 50% of the test population) in data set [1] came out at 0.0049 µg/mL (≈ 0.00769 µM).
In turn, `CCCCCCCCCC[C@@H](O)[C@H]1CC[C@H]([C@H]2CC[C@H]([C@H](O)CCCCCCCCCC[C@H](O)CC3=C[C@H](C)OC3=O)O2)O1` registered an LC50 in data set [1] of 0.0256 µg/mL (≈ 0.0411 µM). The values for the EC50 in the data set with MCF7 and with A549 were 0.852 µg/mL (≈ 1.37 µM) and 0.00843 µg/mL (≈ 0.0135 µM), respectively.
`CCCCCCCCCC[C@@H](O)[C@H]1CC[C@H]([C@H]2CC[C@H]([C@H](O)CCCCCCCCC[C@@H](C)CCC3=C[C@H](C)OC3=O)O2)O1` had a 50% lethal concentration (LC50) in data set [1] of 4600 µg/mL (≈ 7410 µM).
In turn, `CCCCCCCCCC[C@@H](C(C)=O)[C@H]1CC[C@H]([C@H]2CC[C@H]([C@@H](CCCC[C@H](CCCC[C@@H](C)CCC3=C[C@H](C)OC3=O)C(C)=O)C(C)=O)O2)O1` yielded a median lethal concentration (LC50) in data set [1] of 0.0057 µg/mL (≈ 0.00797 µM).
`COc1cccc2c1C(=O)c1c(O)c3c(c(O)c1C2=O)C[C@@](O)(C(=O)CO)C[C@@H]3O[C@H]1C[C@H](N)[C@H](O)[C@H](C)O1` [DOXORUBICIN]: the median lethal concentration (LC50) in data set [1] came out at 0.257 µg/mL (≈ 0.473 µM). The EC50 in the data set with MCF7 turned out to be 0.0176 µg/mL (≈ 0.0324 µM); in the data set on A549 it was 0.000104 µg/mL (≈ 0.000191 µM); in the data set on HT-29 it was 0.000153 µg/mL (≈ 0.000281 µM).
